Experimental data: article PMC5161541 (Nuclear medicine and biology, 2016)
Where two headings read alike, the source gives them in different places.

Tests used:
[1] = target: sites labeled by [125I]-E-IA-BF-PIPZE (σ1 receptors) (Mus musculus, UniProt O55242); type: binding
σ1 receptors [2] = target: T1, σ1 receptors (Mus musculus, UniProt O55242); settings: 100 μmol / kg, i.p.; cited from earlier work
σ1 receptors [3] = target: T1, σ1 receptors; assay: In vivo specific binding and blocking by pretreatment with σ receptor ligands; settings: for adverse effects or abnormal behaviors: mice
σ1 receptors [4] = target: T1, σ1 receptors; assay: Regional brain distribution with blocking pretreatments; type: in vivo, CD-1 mouse; settings: 2.5 μmol / kg i.v., 60 min, nine regions
DAT = DAT (Mus musculus, UniProt Q61327); assay: Secondary site spot test, [125I]-RTI-121; type: binding
Chain of DAT (Q61327 whole entry): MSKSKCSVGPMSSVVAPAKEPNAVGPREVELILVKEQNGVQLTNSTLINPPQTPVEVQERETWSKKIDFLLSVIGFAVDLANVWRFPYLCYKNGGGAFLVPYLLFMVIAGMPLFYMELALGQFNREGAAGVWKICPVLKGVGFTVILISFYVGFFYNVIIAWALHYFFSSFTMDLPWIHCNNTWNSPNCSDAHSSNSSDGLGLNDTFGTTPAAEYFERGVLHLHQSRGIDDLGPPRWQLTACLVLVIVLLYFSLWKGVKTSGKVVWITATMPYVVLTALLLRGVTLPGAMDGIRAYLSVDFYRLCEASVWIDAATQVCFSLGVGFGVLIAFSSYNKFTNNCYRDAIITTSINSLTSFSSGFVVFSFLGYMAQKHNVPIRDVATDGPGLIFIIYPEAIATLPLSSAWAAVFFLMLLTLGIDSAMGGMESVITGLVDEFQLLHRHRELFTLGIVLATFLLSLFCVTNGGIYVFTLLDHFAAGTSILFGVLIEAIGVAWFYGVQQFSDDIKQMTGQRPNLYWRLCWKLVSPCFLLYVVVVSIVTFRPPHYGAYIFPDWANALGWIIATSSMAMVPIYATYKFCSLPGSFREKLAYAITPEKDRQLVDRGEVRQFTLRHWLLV

[5] = target: Kappa (κ) opioid receptor (Cavia porcellus, UniProt P41144); assay: Secondary site spot test, [3H]-U69593; type: binding, guinea pig
Chain of Kappa (κ) opioid receptor (P41144 whole entry): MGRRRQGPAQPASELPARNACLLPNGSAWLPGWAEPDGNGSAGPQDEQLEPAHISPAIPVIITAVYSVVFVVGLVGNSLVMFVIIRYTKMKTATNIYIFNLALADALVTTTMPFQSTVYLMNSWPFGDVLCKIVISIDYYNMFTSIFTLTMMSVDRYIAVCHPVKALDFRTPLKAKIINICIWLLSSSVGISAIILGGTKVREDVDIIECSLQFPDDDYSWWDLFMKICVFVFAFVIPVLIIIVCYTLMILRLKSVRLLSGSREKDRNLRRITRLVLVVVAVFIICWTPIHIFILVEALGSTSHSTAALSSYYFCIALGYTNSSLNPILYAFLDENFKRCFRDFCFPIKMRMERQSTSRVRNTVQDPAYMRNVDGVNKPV

σ2 receptors = target: T2, σ2 receptors (Mus musculus, UniProt Q8VD00); assay: Competition binding against [3H]-DTG with PTZ mask in mouse brain membranes
T2 sequence (Q8VD00 1-176): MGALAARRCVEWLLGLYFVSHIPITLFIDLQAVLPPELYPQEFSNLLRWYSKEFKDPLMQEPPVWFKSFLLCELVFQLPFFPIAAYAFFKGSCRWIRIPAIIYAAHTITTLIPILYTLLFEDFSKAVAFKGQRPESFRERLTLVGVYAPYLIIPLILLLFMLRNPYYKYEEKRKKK

NET = NET (Mus musculus, UniProt O55192); assay: Secondary site spot test, [3H]-Nisoxetine; type: binding
Chain of NET (O55192 whole entry): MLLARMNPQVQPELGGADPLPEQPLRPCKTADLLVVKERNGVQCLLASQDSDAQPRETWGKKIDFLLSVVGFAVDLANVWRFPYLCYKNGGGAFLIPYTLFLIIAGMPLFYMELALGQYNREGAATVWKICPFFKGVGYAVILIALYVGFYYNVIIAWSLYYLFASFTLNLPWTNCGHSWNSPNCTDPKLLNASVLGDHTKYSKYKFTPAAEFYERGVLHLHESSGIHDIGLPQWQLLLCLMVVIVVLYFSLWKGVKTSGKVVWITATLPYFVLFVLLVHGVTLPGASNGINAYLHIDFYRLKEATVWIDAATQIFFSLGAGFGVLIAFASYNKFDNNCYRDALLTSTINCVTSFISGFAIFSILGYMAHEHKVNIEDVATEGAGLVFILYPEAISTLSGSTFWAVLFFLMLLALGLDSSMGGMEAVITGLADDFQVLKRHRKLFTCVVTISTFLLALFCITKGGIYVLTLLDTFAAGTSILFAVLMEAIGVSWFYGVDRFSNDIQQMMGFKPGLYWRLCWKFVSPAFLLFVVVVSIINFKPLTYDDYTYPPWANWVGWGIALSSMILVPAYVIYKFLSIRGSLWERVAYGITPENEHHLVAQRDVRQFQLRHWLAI

Mu (μ) opioid receptor = Mu (μ) opioid receptor (Cavia porcellus, UniProt A0ACM8Q262); assay: Secondary site spot test, [3H]-DAMGO; type: binding, guinea pig
Chain of Mu (μ) opioid receptor (A0ACM8Q262 1-400): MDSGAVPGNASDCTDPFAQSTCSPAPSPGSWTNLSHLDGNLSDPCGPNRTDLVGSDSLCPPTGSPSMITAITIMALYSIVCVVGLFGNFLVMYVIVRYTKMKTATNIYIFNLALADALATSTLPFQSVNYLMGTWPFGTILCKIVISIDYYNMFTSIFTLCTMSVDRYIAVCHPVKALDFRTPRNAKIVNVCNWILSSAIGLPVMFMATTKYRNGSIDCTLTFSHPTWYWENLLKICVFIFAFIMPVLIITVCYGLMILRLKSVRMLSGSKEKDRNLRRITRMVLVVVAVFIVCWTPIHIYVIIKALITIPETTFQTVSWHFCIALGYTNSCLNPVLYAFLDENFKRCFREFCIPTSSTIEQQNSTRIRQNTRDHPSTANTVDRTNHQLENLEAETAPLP

SERT = SERT (Mus musculus, UniProt Q60857); assay: Secondary site spot test, [3H]-Paroxetine; type: binding
Chain of SERT (Q60857 whole entry): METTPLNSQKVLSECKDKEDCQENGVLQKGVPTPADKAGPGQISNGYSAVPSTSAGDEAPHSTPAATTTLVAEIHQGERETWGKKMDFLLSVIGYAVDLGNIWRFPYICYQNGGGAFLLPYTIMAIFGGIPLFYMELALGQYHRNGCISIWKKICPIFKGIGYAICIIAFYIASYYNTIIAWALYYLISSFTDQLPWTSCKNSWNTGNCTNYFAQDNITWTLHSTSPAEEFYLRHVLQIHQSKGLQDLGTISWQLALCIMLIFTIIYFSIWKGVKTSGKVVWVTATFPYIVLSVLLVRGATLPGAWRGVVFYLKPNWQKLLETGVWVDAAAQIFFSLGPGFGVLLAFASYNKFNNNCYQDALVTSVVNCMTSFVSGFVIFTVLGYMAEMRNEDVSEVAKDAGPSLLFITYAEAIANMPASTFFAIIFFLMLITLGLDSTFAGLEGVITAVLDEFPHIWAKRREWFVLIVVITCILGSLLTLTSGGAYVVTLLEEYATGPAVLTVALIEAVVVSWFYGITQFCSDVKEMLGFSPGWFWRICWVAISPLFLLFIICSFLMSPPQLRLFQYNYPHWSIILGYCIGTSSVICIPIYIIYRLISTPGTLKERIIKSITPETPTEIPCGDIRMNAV

σ1 receptors [6] = target: T1, σ1 receptors; assay: Competition binding against [3H]-PTZ in mouse brain membranes
[7] = target: Delta (δ) opioid receptor (Mus musculus, UniProt P32300); assay: Secondary site spot test, [3H]-Naltrindole; type: binding
Chain of Delta (δ) opioid receptor (P32300 whole entry): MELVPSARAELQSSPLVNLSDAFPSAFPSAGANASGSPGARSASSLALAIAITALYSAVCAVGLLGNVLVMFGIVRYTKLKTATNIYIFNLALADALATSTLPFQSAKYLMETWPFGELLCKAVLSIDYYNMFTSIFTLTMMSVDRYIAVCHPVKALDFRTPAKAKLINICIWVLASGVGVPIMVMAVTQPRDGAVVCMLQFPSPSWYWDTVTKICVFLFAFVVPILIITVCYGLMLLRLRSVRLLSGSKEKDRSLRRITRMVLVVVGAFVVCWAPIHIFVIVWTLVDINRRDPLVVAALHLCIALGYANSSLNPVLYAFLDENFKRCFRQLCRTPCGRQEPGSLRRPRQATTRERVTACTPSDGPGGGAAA

[8] = target: vesicular acetylcholine transporter (VAChT); settings: read-out: apparent affinity for VAChT in vitro; cited from earlier work
σ1 receptors [9] = settings: cited from earlier work
[10] = target: cannabinoid receptor type 2 (CB2); settings: cited from earlier work
cerebral σ1 receptors = settings: over 30 h, SPECT; cited from earlier work
σ1 receptors [11] = target: T1, σ1 receptors; type: binding
[12] = Radiometabolite analysis of tissue extracts and urine by HPLC; type: in vivo, CD-1 mouse; settings: for Radiometabolites Whole Brain, 60 min: mouse, in vivo
How it was run: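 Organs from i.v.-dosed mice, given more radioactivity than in pharmacokinetic studies, counted and homogenized in methanol/acetonitrile/water containing DTG (100 μM). Homogenates centrifuged, with a radioactivity balance taken for extracts and pellets. Extracts diluted with water and filtered (0.45 μm) for radio-HPLC. Urine only diluted with mobile phase and filtered.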

[13] = TCA protein precipitation assay of plasma protein binding; type: in vitro ADME, mouse; settings: for Protein Binding: mouse plasma, 37 °C, 30 min, TCA precipitation, n = 9
How it was run: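 Radioiodinated test compound incubated in commercial mouse plasma at 37 °C for 30 min. Proteins then precipitated with cold 10% TCA / 5% HCl to measure protein-bound radioactivity.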

σ1 receptors [14] = target: T1, σ1 receptors; assay: "Hot" saturation binding in mouse brain membranes
How it was run: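 "Hot" saturation: mouse brain membranes incubated with increasing radioligand concentrations until steady-state binding. Non-specific binding determined in parallel at each concentration with a competing non-radioactive ligand. Specific binding fitted by nonlinear regression to the one-site mass-action equation to give Kd and Bmax. Bound/Free expressed as (fmol/mg protein)/nM for the Scatchard plot. Single experiment.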

σ1 receptors [15] = target: T1, σ1 receptors; assay: Calculated binding potential; settings: single trial, protein assumed 5% of brain tissue
How it was run: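 The Scatchard Y-intercept, as Bound/Free in (fmol/mg protein)/nM from the in vitro mouse brain membrane saturation experiment, was converted to tissue-concentration units assuming protein is 5% of brain tissue. This gave binding potential for a single trial.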

[16] = Lipophilicity, shake-flask n-octanol / buffer pH 7.4; type: physicochemical
How it was run: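 Shake-flask method: radiolabeled test compound partitioned between equal volumes of n-octanol and aqueous buffer pH 7.4, each presaturated with the other. Vortexed, then centrifuged. Each layer sampled in duplicate or triplicate and counted. Counts normalized per g or per mL, and the concentration ratio converted to Log D7.4.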

[17] = Temporal biodistribution after i.v. radioligand in CD-1 mice; type: in vivo, CD-1 mouse
How it was run: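 Radioligand given i.v. to male CD-1 mice, with tissues sampled from 5 min to 24 h. Uptake expressed as %ID/g. Clearance half-lives from heart and lung obtained by monoexponential decay fitting.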

[18] = 0.1 nM [125I]-E-IA-BF-PIPZE, 37 °C, 180 min, means ± SEM (n = 3 – 6)
[19] = Cheng-Prusoff, 0.1 nM [125I]-E-IA-BF-PIPZE, means ± SEM (n = 3 – 6)
[20] = listed as [^125I]-E-IA-BF-PIPZE
[21] = 15 min, defined by BD1063 5 μmol / kg i.v.

T1 sequence (O55242 whole entry): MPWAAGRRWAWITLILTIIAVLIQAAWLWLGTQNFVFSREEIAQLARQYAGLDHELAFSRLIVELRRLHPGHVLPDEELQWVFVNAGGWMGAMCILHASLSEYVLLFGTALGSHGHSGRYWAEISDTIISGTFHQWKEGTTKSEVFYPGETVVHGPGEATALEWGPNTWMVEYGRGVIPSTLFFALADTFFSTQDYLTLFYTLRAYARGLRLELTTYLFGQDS
Chain of sites labeled by [125I]-E-IA-BF-PIPZE (σ1 receptors) (O55242 whole entry): as above

## CC(C)=CCN1CC[C@]2(C)c3cc(O)ccc3C[C@H]1[C@H]2C [(+)-Pentazocine, (+)-pentazocine]
[1]; means ± SEM (n = 3 – 6)
  Hill (nH): 0.9 ± 0.1

## COC(=O)[C@H]1[C@@H](OC(=O)c2ccccc2)C[C@@H]2CC[C@H]1N2C [(−)-cocaine]
σ1 receptors [2]
  inhibition of [125I]-E-IA-DM-PE-PIPZE uptake: 50%

## CN1CCN(CCc2ccc(Cl)c(Cl)c2)CC1 [BD1063]
[1]; [18]
  IC50: 13.6 ± 0.7 nM
[1]; [19]
  Ki: 9.6 ± 0.5 nM
[1]; means ± SEM (n = 3 – 6)
  Hill (nH): 1.3 ± 0.1
σ1 receptors [3]; 2.5 μmol / kg i.v.
  adverse effects or abnormal behaviors: No adverse effects or abnormal behaviors
σ1 receptors [3]; 60 min, blocker 2.5 μmol / kg i.v.
  radioactivity in the blood after pretreatment: 0.76 ± 0.04 %ID / g

## COc1cc2c(cc1OC)CN(CCCCNC(=O)c1cc(Br)cc(OC)c1OC)CC2 [Br-Mach, reference compound]
σ1 receptors [4]
  reduction of radioligand uptake across brain regions: minimal but statistically significant
[1]; [18]
  IC50: 9850 ± 807 nM
[1]; [19]
  Ki: 6390 ± 524 nM
[1]; means ± SEM (n = 3 – 6)
  Hill (nH): 1.1 ± 0.2
σ1 receptors [3]; 2.5 μmol / kg i.v., 60 min
  decrease of radioligand uptake in brain: 14%
  decrease of radioligand uptake in heart: 15%
  decrease of radioligand uptake in muscle: 24%
  inhibition of radioligand uptake in spleen, kidney, lung or liver: did not inhibit
σ1 receptors [3]; 2.5 μmol / kg i.v.
  adverse effects or abnormal behaviors: No adverse effects or abnormal behaviors

## Cc1ccccc1NC(=N)Nc1ccccc1C [DTG, ditolylguanidine]
[1]
  IC50: 209 ± 14 nM
  Ki: 114 ± 7 nM
[1]; means ± SEM (n = 3 – 6)
  Hill (nH): 1.0 ± 0.1

## I/C=C/CN1CCN(CCc2ccc3c(c2)CCO3)CC1 [E-IA-BF-PE-PIPZE, (E)-1-(2-(2,3-dihydrobenzofuran-5-yl)ethyl)-4-(iodoallyl)piperazine]
DAT
  IC50: > 10000 nM
DAT; read-out: inhibition of specific radioligand binding, DAT
  inhibition at 10 µM: ≤ 50%
σ1 receptors [4]
  reduction of radioligand uptake across brain regions: over 92%
[5]
  IC50: > 5000 nM
[5]; read-out: inhibition of specific radioligand binding, κ
  inhibition at 5 µM: ≤ 50%
σ2 receptors
  Ki: 74.5 ± 4.44 nM
[1]
  IC50: 1.7 ± 0.2 nM
  Ki: 1.1 ± 0.1 nM
[1]; means ± SEM (n = 3 – 6)
  Hill (nH): 1.0 ± 0.1
NET
  IC50: > 10000 nM
NET; read-out: inhibition of specific radioligand binding, NET
  inhibition at 10 µM: ≤ 50%
Mu (μ) opioid receptor; read-out: IC50 Mu, [3H]-DAMGO 0.6 nM, guinea pig membranes
  IC50: > 5000 nM
Mu (μ) opioid receptor; read-out: inhibition of specific radioligand binding, μ
  inhibition at 5 µM: ≤ 50%
σ1 receptors [3]; 2.5 μmol / kg i.v.
  adverse effects or abnormal behaviors: No adverse effects or abnormal behaviors
SERT
  IC50: > 10000 nM
SERT; read-out: inhibition of specific radioligand binding, SERT
  inhibition at 10 µM: ≤ 50%
σ1 receptors [6]
  Ki: 0.43 ± 0.03 nM
σ1 receptors [6]; [3H]-PTZ competition
  Hill slope: −1.23 ± 0.04
σ1 receptors [6]; σ2 Ki / σ1 Ki
  Selectivity: σ2/σ1 (Ki ratio): 173
[7]
  IC50: > 5000 nM
[7]; read-out: inhibition of specific radioligand binding, δ
  inhibition at 5 µM: ≤ 50%

## COc1ccc(CCN2CCN(CCCc3ccccc3)CC2)cc1OC [SA4503, 1-[2-(3,4-dimethoxyphenyl)ethyl]-4-(3-phenylpropyl)piperazine]
[8]
  Ki: 50 nM

## COc1ccc(CCN2CCN(CCCc3ccccc3)CC2)cc1 [YZ-067]
σ1 receptors [9]
  σ1 receptor affinity relative to SA4503: improved affinity

## CCCCCCC(C)(C)c1ccc([C@@H]2C[C@H](O)CC[C@H]2CCCO)c(O)c1 [[^3H]-CP55940]
[10]
  Kd: 1.5 nM

## N#Cc1ccc(OCC2CCN(CC=CI)CC2)cc1 [[^123I]-TPCNE, [^123I]-1-(iodopropen-2-yl)-4-[(4-cyanophenoxy)methyl]piperidine]
σ1 receptors [9]; read-out: apparent affinity (Ki) for σ1 sites in vitro
  Ki: 0.67 nM

## N#Cc1ccc(OCC2CCN(CC=C[123I])CC2)cc1 [[^123I]-TPCNE, [^123I]-1-(iodopropen-2-yl)-4-[(4-cyanophenoxy)methyl]piperidine]
Cerebral σ1 receptors
  clearance from human brain: no clearance

## I/C=C/CN1CCN(CCc2ccc3c(c2)CCO3)CC1 [[^125I]-E-IA-BF-PE-PIPZE, [^125I]-(E)-1-(2-(2,3-dihydrobenzofuran-5-yl)ethyl)-4-(iodoallyl)piperazine]
σ1 receptors [11]; read-out: kinetically determined Kd (koff / kon), from rate constants
  Kd: 0.042 nM
σ1 receptors [6]; read-out: Sigma-1 Ki, [3H]-PTZ, mouse brain membranes, mean ± SEM, n = 4
  Ki: 0.43 nM

## [125I]/C=C/CN1CCN(CCc2ccc3c(c2)CCO3)CC1 [[^125I]-E-IA-BF-PE-PIPZE, [^125I]-(E)-1-(2-(2,3-dihydrobenzofuran-5-yl)ethyl)-4-(iodoallyl)piperazine]
[12]; 60 min
  extractable radioactivity, liver: 80%
  urinary radioactivity as polar metabolites: 99%
[12]; 60 min, 100 μCi i.v.
  radioactivity in brain tissue from intact radioligand: About 99%
[12]
  Radiometabolites Whole Brain, 60 min: 1%
[12]; [20]
  Radiometabolites Whole Brain, 60 min: 1%
[13]
  increase of protein binding with respect to [125I]-E-IA-DM-PE-PIPZE: 50%
  Protein Binding: 71 ± 0.3%
[13]; [20]
  Protein Binding: 71.2 ± 0.3%
σ1 receptors [11]; 0.16 nM radioligand, 37 °C
  kobs: 0.016 ± 0.002 min⁻¹
  time to steady-state binding: ~180 min
σ1 receptors [11]; 0.16 nM radioligand, 37 °C, haloperidol-initiated dissociation
  koff: 5.5e-05 ± 5e-06 s⁻¹
σ1 receptors [14]; (fmol / mg protein) / nM, single experiment
  Bound / Free Y-intercept: 1942
σ1 receptors [14]; Kd 0.042 nM vs […]
  fold higher affinity from rate constants compared to saturation binding: 5.7 fold
σ1 receptors [14]; measured Kd, mouse brain membranes
  fold higher σ1 receptor affinity than [125I]-E-IA-DM-PE-PIPZE: 16 fold
σ1 receptors [14]; mouse brain membranes, 37 °C, 180 min, four trials, listed as [^125I]-E-IA-BF-PIPZE
  Bmax: 472 ± 13 fmol / mg protein
σ1 receptors [15]
  Binding Potential (BP): 97
σ1 receptors [3]; [21]
  specific radioligand binding in brain: 75%
  specific radioligand binding in heart: 87%
  specific radioligand binding in lung: 87%
  specific radioligand binding in muscle: 61%
σ1 receptors [3]; 60 min, saline-treated control group
  radioactivity in the blood, controls: 0.38 ± 0.09 %ID / g
σ1 receptors [3]; mouse, in vivo, 0.5 h
  Non-Specific binding Whole Brain, 30 min: 0.89 %ID /g
  Specific binding Whole Brain, 30 min: 4.90 %ID /g
σ1 receptors [3]; mouse, in vivo, 1 h
  Non-Specific binding Whole Brain, 60 min: 0.60 %ID /g
  Specific binding Whole Brain, 60 min: 5.38 %ID /g
σ1 receptors [3]; mouse, in vivo, 4 h
  Non-Specific binding Whole Brain, 240 min: 0.34 %ID /g
  Specific binding Whole Brain, 240 min: 4.14 %ID /g
σ1 receptors [3]; ratio of %ID /g values
  Specific / Non-Specific Whole Brain, 30 min: 5.5
  Specific / Non-Specific Whole Brain, 60 min: 9.0
  Specific / Non-Specific Whole Brain, 240 min: 12
σ1 receptors [3]; ratio of %ID /g values, listed as [^125I]-E-IA-BF-PIPZE
  Specific / Non-Specific Whole Brain, 240 min: 12.2
[16]
  fold higher lipophilicity than [125I]-E-IA-DM-PE-PIPZE: 2.8 fold
[16]; n-octanol / buffer pH 7.4, n = 5
  Log D7.4: 2.69 ± 0.28
[17]; 5 min
  blood level: 0.31 ± 0.03 %ID / g
  radioactivity in the eye: 2.01 ± 0.13 %ID / g
[17]; 5 min, i.v., mean ± SD
  brain uptake: 6.14 ± 0.94 %ID / g
[17]; 15 min, i.v., mean ± SD
  peak brain uptake: 6.56 ± 1.23 %ID / g
[17]; 4 h
  brain uptake: 4.48 ± 0.22 %ID / g
[17]; 24 h
  blood level: 0.08 ± 0.01 %ID / g
  brain uptake: 0.76 ± 0.091 %ID / g
[17]; monoexponential decay, r^2 0.88
  clearance t½ from lung: 1.73 h
[17]; monoexponential decay, r^2 0.90
  clearance t½ from heart: 1.98 h
[17]; mouse, in vivo
  initial whole brain uptake: > 6 % injected dose / g
  uptake in heart relative to brain, higher by: 50%
  uptake in lung compared to brain: 5 fold
